From ChEMBL document CHEMBL2057092, “The SAR analysis of TRPV1 agonists with the α-methylated B-region” (Bioorg Med Chem Lett, 2012) come the findings set out here.

Assay [1] concerns the target T1, Transient receptor potential cation channel subfamily V member 1 (Rattus norvegicus, UniProt O35433). In words: Agonist activity at rat TRPV1 expressed in CHO cells assessed as calcium uptake. In kind it is functional, cell-based. The procedure, abridged: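 Functional agonism was read as 45Ca2+ uptake in CHO cells heterologously expressing rat TRPV1.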
For assay [2], the target named is Transient receptor potential cation channel subfamily V member 1 (Rattus norvegicus) (UniProt O35433). The assay can be described thus: Antagonist activity at rat TRPV1 expressed in CHO cells assessed as inhibition of calcium uptake at 30 uM. In kind it is functional, cell-based.
Sequence of Transient receptor potential cation channel subfamily V member 1 (Rattus norvegicus) (O35433 whole entry): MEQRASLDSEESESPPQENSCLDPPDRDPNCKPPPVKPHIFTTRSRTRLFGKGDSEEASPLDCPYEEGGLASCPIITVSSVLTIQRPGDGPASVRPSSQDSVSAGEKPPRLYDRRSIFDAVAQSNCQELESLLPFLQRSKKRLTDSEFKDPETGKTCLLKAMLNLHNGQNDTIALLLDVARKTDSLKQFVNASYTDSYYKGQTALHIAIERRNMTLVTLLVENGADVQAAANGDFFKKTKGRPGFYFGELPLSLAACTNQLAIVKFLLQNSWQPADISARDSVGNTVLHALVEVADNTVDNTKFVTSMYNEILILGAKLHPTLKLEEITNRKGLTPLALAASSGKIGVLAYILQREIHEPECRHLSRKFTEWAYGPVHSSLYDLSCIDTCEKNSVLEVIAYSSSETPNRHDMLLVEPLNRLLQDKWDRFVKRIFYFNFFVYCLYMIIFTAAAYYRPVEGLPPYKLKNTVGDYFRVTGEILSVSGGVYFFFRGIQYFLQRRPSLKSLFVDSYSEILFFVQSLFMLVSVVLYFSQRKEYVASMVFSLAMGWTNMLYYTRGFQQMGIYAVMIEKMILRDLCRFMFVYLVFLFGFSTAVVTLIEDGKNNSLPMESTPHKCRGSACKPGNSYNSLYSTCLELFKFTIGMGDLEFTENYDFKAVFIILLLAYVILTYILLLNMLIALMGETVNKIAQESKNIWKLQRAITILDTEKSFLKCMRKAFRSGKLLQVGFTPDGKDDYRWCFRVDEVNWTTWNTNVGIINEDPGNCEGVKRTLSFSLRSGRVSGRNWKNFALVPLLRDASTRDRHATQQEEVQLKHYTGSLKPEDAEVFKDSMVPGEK
Assay [3] deals with T1, Transient receptor potential cation channel subfamily V member 1. The assay can be described thus: Displacement of [3H]RTX from rat TRPV1 expressed in CHO cells. In kind it is cell-based. A general note: Displacement assays read how much labelled ligand stays bound in the presence of the test substance.
The target in assay [4] is Transient receptor potential cation channel subfamily V member 1 (Rattus norvegicus) (UniProt O35433). In words: Agonist activity at rat TRPV1 expressed in CHO cells assessed as calcium uptake at 300 nM relative to capsaicin. In kind it is functional, cell-based.

T1 sequence (O35433 whole entry): as above

For `COc1cc(CC(=O)NCc2ccc(C(C)(C)C)cc2)ccc1OCCN`, the EC50 in assay [1] was 358 nM. The inhibition in assay [2] worked out at 12%. The Ki in assay [3] came out at 1230 nM.
On to `CCCCCCCCCC(=O)NCc1ccc(O)c(OC)c1`, for which, in assay [1], the EC50 came out at 83 nM. Moreover, the affinity in assay [3] corresponds to a Ki of 864 nM.
For `COc1cc(C(C)C(=O)NCCCc2ccc(C)c(C)c2)ccc1O` (stereo unspecified) the same measures were 21.3 nM and 177 nM.
As for `CCCCCCCCCNC(=O)C(C)c1ccc(O)c(OC)c1` (stereo unspecified), the half-maximal effective concentration (EC50) in assay [1] came out at 26.3 nM. Moreover, the affinity in assay [3], expressed as Ki, was 159 nM.
With `COc1cc(C(C)C(=O)NCc2ccc(C(C)(C)C)cc2)ccc1O` (stereo unspecified), the EC50 in assay [1] turned out to be 24 nM. Moreover, the inhibition in assay [2] is 15%. In addition, in assay [3], the Ki came to 308 nM.
Regarding `CCCCCCCCNC(=O)C(C)c1ccc(O)c(OC)c1` (stereo unspecified), the EC50 in assay [1] is 130 nM. The Ki in assay [3] was determined as 744 nM.
On to `CC(C(=O)NCc1ccc(C(C)(C)C)cc1)c1ccc(O)c(F)c1` (stereo unspecified), for which, in assay [1], the EC50 came out at 221 nM. Besides, the inhibition in assay [2] was found to be 20%. Further, the affinity in assay [3] corresponds to a Ki of 178 nM.
Take `COc1cc(CNC(=S)NCc2ccc(C(C)(C)C)cc2)ccc1O`: the EC50 in assay [1] is 2.6 nM.
As to `CC(C)(C)c1ccc(CNC(=O)Cc2ccc(O)c(Cl)c2)cc1`, the EC50 in assay [1] was 206 nM. This molecule also registered a Ki in assay [3] of 132 nM.
Take `CC(C)(C)c1ccc(CNC(=O)Cc2ccc(OCCN)c(F)c2)cc1`: the inhibition in assay [2] was 18%. Besides, the Activity in assay [4] was found to be 63%. The molecule also gave a Ki in assay [3] of 10100 nM.
On to `COc1cc(C(C)NC(=S)NCc2ccc(C(C)(C)C)cc2)ccc1O` (stereo unspecified), for which the EC50 in assay [1] came out at 380 nM. The inhibition in assay [2] was found to be 35%. For the same molecule, the Activity in assay [4] came out at 70%. In assay [3], this molecule yielded a Ki of 194 nM.
As for `CCCCCCCCCNC(=O)Cc1ccc(O)c(OC)c1`, in assay [1], the EC50 stood at 61 nM. Moreover, in assay [3], the Ki was determined as 240 nM.
For `CCCCCCCC/C=C/CCCCCCCC(=O)NC(C)c1ccc(O)c(OC)c1` (stereo unspecified) the same measures were 678 nM and 226 nM.
On to `CC(C(=O)NCc1ccc(C(C)(C)C)cc1)c1ccc(OCCN)c(Cl)c1` (stereo unspecified), for which the inhibition in assay [2] came out at 38%. Also, in assay [4], the Activity was found to be 75%. In addition, in assay [3], the Ki was found to be 380 nM.
`CC(C(=O)NCc1ccc(C(C)(C)C)cc1)c1ccc(O)c(Cl)c1` (stereo unspecified): in assay [2], the inhibition was 9%. The Activity in assay [4] came out at 77%. In assay [3], this molecule came in with a Ki of 33.1 nM.
With `COc1cc(C(C)C(=O)NCCCc2ccc(C)c(C)c2)ccc1OCCN` (stereo unspecified), in assay [1], the 50% effective concentration (EC50) is 404 nM. For the same molecule, the affinity in assay [3], expressed as Ki, was 518 nM.
For `COc1cc(C(C)NC(=S)NCc2ccc(C(C)(C)C)cc2)ccc1OCCN` (stereo unspecified) the same measures were 5800 nM and 1430 nM.
In the case of `CC(C)(C)c1ccc(CNC(=O)Cc2ccc(OCCN)c(Cl)c2)cc1`, the inhibition in assay [2] amounted to 56%. In addition, the Activity in assay [4] was 36%. The affinity in assay [3], expressed as Ki, was 2470 nM.
On to `CCCCCCCCC(=O)NCc1ccc(O)c(OC)c1` [NONIVAMIDE], for which the EC50 in assay [1] came out at 223 nM. This molecule also showed an inhibition constant (Ki) in assay [3] of 1220 nM.
Take `CCCCCCCC/C=C\CCCCCCCC(=O)NCc1ccc(O)c(OC)c1` [OLVANIL]: the EC50 in assay [1] came to 202 nM. In assay [3], this molecule gave a Ki of 142 nM.
In the case of `CCCCCCCCNC(=O)Cc1ccc(O)c(OC)c1`, in assay [1], the concentration giving a half-maximal response (EC50) stood at 77 nM. In addition, the affinity in assay [3], expressed as Ki, was 848 nM.
In the same order, the values of `COc1cc(CC(=O)NCCCc2ccc(C)c(C)c2)ccc1O` are 41 nM and 354 nM.
Regarding `CCCCCCCCCC(=O)NC(C)c1ccc(O)c(OC)c1` (stereo unspecified), in assay [1], the EC50 worked out at 1250 nM. The inhibition in assay [2] was 28%. In addition, in assay [3], the affinity, expressed as Ki, was 3300 nM.
Consider `CCCCCCCCC(=O)NC(C)c1ccc(O)c(OC)c1` (stereo unspecified), for which the EC50 in assay [1] amounted to 1580 nM. Besides, the inhibition in assay [2] came out at 44%. The Activity in assay [4] came to 72%. This molecule also gave a Ki in assay [3] of 4280 nM.
On to `COc1cc(C/N=C(\S)NCc2ccc(C(C)(C)C)cc2)ccc1OCCN`, for which the concentration for a half-maximal effect (EC50) in assay [1] amounted to 132 nM. The molecule further came in with a Ki in assay [3] of 84 nM.
On to `COc1cc(C(C)C(=O)NCc2ccc(C(C)(C)C)cc2)ccc1OCCN` (stereo unspecified), for which the half-maximal effective concentration (EC50) in assay [1] was 238 nM. In addition, the inhibition in assay [2] was found to be 16%. The affinity in assay [3], expressed as Ki, was 504 nM.
Regarding `CC(C(=O)NCc1ccc(C(C)(C)C)cc1)c1ccc(OCCN)c(F)c1` (stereo unspecified), in assay [4], the Activity is 91%. In addition, the Ki in assay [3] is 2160 nM.
For `CC(C)(C)c1ccc(CNC(=O)Cc2ccc(O)c(F)c2)cc1`, in assay [1], the EC50 amounted to 911 nM. Further, the inhibition in assay [2] was 30%. For the same molecule, the inhibitory constant (Ki) in assay [3] amounted to 808 nM.
Regarding `COc1cc(CC(=O)NCCCc2ccc(C)c(C)c2)ccc1OCCN` [DAVASAICIN], the EC50 in assay [1] is 589 nM. In assay [3], this molecule yielded a Ki of 930 nM.

As a reminder, the EC50 is the concentration needed to bring the measured effect to its halfway point. What is called inhibition is the share of the control response that was lost under treatment. Broadly, the Ki is the equilibrium dissociation constant of an inhibitor or competing ligand from its target.
